# Results published in ChEMBL document CHEMBL3870325 (Bioorg Med Chem, 2017).
# Tests used:
# cells [1] = format: functional, cell-based; details: Homo sapiens, BT-474, 48 h
# [2] = target: Receptor tyrosine-protein kinase erbB-2 (Homo sapiens, UniProt P04626); assay: Inhibition of HER2 (unknown origin) assessed as remaining ATP level measured after 15 mins by luminescence analysis
# How it was run: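 Kinase run as a contracted HTRF assay. Compounds in 3-fold dilution in 2.5% DMSO/kinase buffer, mixed with kinase and substrate, preincubated 15 min at RT. ATP added to start, reaction 30 min at RT. Stopped with Streptavidin-XL665 plus europium-cryptate TK antibody (1:100). Excitation 320 nm, 665/615 nm emission ratio. IC50 from inhibition curves, results from 2 assays.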
# cells [3] = format: functional, cell-based; details: Homo sapiens, A549, 48 h
# [4] = target: T1, Protein deacetylase HDAC6 (Homo sapiens, UniProt Q9UBN7); assay: Inhibition of HDAC6 (unknown origin) using acetylated peptide substrate preincubated for 15 mins followed by substrate addition measured after 60 mins by fluorescence analysis
# T1 sequence (Q9UBN7 whole entry): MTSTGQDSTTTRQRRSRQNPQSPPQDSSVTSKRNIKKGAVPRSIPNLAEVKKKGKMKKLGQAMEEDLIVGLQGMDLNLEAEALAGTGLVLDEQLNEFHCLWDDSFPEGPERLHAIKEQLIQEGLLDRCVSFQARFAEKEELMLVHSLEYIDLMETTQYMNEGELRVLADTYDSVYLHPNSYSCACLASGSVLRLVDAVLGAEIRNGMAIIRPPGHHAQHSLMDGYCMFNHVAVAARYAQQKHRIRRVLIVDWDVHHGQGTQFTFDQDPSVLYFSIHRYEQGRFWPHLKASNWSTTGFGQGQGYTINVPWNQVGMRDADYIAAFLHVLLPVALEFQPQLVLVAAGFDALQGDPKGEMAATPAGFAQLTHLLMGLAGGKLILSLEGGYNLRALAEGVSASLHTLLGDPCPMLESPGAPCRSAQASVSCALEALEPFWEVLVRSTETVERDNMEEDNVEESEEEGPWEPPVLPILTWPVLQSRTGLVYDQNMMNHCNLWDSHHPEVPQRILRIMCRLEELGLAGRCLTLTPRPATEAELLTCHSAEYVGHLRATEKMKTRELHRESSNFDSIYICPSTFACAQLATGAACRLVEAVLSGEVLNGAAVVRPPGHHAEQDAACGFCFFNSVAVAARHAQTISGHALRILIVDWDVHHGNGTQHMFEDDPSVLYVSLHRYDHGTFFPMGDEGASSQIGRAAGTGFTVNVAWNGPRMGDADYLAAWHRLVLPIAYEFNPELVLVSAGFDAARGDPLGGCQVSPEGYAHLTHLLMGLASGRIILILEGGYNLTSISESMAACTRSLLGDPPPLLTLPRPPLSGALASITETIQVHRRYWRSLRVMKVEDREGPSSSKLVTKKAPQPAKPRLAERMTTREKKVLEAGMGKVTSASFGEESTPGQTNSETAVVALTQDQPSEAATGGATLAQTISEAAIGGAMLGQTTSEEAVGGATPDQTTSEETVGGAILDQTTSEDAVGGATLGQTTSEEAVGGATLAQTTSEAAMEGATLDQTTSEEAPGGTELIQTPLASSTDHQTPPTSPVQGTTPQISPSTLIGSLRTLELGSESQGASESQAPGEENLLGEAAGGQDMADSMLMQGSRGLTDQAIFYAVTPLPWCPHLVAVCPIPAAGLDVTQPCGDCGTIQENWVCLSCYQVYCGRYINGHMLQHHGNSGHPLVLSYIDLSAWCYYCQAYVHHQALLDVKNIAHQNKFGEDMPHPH
# [5] = target: Epidermal growth factor receptor (Homo sapiens, UniProt P00533)
# Histone deacetylase 1 = Histone deacetylase 1 (Homo sapiens, UniProt Q13547); assay: Inhibition of HDAC1 (unknown origin) using acetylated peptide substrate preincubated for 15 mins followed by substrate addition measured after 60 mins by fluorescence analysis
# cells [6] = details: Homo sapiens, NCI-H1975, 48 h
# cells [7] = details: Homo sapiens, SK-BR-3, 48 h
# cells [8] = details: Homo sapiens, A-431, 48 h
# Sequence of Histone deacetylase 1 (Q13547 whole entry): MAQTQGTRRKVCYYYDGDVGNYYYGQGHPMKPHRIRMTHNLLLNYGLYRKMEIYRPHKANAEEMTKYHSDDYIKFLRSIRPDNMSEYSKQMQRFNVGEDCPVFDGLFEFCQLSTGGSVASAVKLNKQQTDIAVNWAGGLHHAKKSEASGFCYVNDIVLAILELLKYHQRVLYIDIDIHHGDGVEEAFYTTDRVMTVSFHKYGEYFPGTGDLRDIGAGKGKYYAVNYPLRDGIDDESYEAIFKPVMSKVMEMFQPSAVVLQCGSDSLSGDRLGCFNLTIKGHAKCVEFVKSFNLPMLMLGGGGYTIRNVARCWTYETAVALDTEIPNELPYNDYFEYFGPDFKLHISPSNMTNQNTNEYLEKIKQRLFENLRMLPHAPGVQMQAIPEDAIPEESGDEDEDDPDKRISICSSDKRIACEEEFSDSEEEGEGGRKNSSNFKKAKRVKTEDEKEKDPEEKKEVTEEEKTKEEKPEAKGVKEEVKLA
# Sequence of Epidermal growth factor receptor (P00533 whole entry): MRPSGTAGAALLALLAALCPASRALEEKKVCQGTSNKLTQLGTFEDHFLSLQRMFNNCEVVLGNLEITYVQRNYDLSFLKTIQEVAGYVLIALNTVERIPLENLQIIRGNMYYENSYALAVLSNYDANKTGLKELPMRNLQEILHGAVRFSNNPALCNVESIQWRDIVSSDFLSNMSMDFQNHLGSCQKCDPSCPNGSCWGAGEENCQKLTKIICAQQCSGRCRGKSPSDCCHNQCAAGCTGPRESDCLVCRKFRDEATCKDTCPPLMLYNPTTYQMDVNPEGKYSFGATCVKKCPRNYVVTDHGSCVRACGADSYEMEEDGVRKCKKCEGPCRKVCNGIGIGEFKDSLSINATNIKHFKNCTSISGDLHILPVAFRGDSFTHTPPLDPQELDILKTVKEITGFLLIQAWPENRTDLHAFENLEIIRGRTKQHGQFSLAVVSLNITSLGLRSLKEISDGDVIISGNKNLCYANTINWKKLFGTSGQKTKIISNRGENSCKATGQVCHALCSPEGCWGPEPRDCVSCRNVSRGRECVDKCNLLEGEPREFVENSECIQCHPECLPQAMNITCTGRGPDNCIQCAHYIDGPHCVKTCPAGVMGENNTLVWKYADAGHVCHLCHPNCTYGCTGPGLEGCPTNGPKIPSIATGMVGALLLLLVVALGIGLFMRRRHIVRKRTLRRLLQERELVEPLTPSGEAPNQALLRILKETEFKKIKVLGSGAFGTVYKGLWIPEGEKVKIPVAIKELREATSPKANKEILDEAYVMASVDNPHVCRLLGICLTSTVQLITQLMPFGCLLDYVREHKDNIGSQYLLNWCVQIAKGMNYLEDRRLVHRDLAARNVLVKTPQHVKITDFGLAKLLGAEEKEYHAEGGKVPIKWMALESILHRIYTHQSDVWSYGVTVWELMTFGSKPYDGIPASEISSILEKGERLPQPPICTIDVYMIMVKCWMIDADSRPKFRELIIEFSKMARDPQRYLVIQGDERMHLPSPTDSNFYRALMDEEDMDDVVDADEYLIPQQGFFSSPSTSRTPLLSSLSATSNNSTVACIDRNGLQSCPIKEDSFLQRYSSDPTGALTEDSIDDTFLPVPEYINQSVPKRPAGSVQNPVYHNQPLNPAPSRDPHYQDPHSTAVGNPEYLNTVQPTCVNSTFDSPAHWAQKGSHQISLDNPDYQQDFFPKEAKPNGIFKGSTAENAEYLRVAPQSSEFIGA
# Sequence of Receptor tyrosine-protein kinase erbB-2 (P04626 whole entry): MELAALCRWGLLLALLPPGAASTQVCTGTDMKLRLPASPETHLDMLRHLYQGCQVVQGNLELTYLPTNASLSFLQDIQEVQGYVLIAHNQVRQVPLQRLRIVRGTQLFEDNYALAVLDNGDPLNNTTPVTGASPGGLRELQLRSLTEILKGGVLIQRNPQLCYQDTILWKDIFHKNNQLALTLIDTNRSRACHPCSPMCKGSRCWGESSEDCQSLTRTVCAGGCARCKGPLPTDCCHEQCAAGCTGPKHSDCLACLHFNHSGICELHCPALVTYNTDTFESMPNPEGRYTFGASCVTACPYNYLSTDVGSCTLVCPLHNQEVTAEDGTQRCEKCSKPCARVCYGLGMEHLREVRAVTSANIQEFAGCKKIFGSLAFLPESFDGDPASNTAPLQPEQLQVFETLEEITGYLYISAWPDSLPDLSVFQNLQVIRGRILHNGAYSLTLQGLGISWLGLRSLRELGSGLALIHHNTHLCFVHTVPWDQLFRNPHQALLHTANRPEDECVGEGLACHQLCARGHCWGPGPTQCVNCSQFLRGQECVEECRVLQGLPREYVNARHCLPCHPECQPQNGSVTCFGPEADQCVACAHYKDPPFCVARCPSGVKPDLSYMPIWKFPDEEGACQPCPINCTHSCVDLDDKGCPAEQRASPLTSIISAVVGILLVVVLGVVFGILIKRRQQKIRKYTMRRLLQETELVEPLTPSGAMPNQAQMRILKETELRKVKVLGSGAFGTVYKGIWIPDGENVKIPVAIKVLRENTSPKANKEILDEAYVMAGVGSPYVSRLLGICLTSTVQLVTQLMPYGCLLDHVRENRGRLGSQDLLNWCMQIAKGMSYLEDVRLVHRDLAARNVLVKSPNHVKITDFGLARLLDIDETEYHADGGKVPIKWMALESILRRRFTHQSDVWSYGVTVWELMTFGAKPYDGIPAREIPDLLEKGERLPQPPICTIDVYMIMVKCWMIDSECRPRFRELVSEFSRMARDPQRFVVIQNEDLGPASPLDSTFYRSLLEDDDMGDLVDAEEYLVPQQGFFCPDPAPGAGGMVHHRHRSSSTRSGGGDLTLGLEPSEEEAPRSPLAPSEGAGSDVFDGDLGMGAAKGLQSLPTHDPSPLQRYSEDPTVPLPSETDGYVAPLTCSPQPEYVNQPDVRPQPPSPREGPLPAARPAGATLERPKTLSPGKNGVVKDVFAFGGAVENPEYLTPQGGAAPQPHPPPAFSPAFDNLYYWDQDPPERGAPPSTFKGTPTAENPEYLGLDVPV
Compound,IC50 (cells [1]) [µM],IC50 [2] [nM],IC50 (cells [3]) [µM],IC50 [4] [nM],IC50 [5] [nM],IC50 (Histone deacetylase 1) [nM],IC50 (cells [6]) [µM],IC50 (cells [7]) [nM],IC50 (cells [8]) [nM]
COc1cc(Nc2ncnc3ccc(-c4cn(CCCCCCC(=O)NO)nn4)cc23)ccc1Oc1ccccc1,4.95,> 1000,13.5,16,11.6,12.8,–,–,–
Cc1ccc(Oc2ccc(Nc3ncnc4ccc(-c5cn(CCCCCCC(=O)NO)nn5)cc34)cc2C)cn1,4.41,> 1000,16.5,13.8,10,5.2,–,–,–
O=C(CCCCCCn1cc(-c2ccc3ncnc(Nc4ccc(F)c(Cl)c4)c3c2)nn1)NO,3.63,177,0.51,8.4,0.69,2.6,8.76,1270,1950
Cc1ccc(Oc2ccc(Nc3ncnc4ccc(-c5cn(CCCCCC(=O)NO)nn5)cc34)cc2C)cn1,14.7,> 1000,8.46,12.9,6.4,6.9,–,–,–
O=C(CCCCCCC(=O)Nc1ccccc1)NO [VORINOSTAT],–,–,–,–,–,–,–,–,2290
O=C(CCCCCCn1cc(-c2ccc3ncnc(Nc4ccc(OCc5nccs5)c(Cl)c4)c3c2)nn1)NO,2.88,707,8.79,13.6,3.6,5.6,–,–,–
O=C(CCCCCn1cc(-c2ccc3ncnc(Nc4cccc(Cl)c4F)c3c2)nn1)NO,> 50,386,> 50,4.1,0.27,1.4,–,–,–
CS(=O)(=O)CCNCc1ccc(-c2ccc3ncnc(Nc4ccc(OCc5cccc(F)c5)c(Cl)c4)c3c2)o1 [LAPATINIB],0.1,–,0.51 to 1.74,–,–,–,7.25,60,150
